Reference: article PMC3711763 (The Journal of neuroscience : the official journal of the …, 2013)
Where two headings read alike, the source gives them in different places.

Assays:
[1] = tested on: impulsive action in the 5-CSRT task; conditions: cited from earlier work
male Sprague Dawley rats [2] = experiment: 1-choice serial reaction time; type: in vivo, rat; conditions: i.p.; for % Accuracy / % Omissions / Latency to start / Response latency / Time to finish: mean ± SEM; for number of reinforcers earned (combination study) / premature responses (combination study): alone or combined
Summary of the method: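 Male Sprague Dawley rats (225–325 g) were housed two per cage and food-restricted to 90% of free-feeding weight. They were trained until stable: >80% accuracy and <20% omissions for five consecutive sessions at the final stage (0.5 s stimulus, 5 s limited hold, 5 s ITI), with <15% variability. Test compound or saline vehicle was given i.p. 15 min pre-session. Data were analysed by one-way repeated-measures ANOVA with Dunnett's test versus saline.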

male Sprague Dawley rats [3] = experiment: spontaneous locomotor activity; type: in vivo, rat; conditions: i.p.
5-HT2AR = 5-HT2AR (Homo sapiens, UniProt P28223); experiment: intracellular calcium release in 5-HT2AR–CHO cells; type: cell-based; conditions: for Cai2+ release, peptide alone, in 5-HT2AR–CHO cells: 15 min, peptide alone (data not shown); for effect on 5-HT-mediated Cai2+ release in 5-HT2AR–CHO cells: 15 min preincubation, 10 nM 5-HT
5-HT2AR, sequence (P28223 whole entry): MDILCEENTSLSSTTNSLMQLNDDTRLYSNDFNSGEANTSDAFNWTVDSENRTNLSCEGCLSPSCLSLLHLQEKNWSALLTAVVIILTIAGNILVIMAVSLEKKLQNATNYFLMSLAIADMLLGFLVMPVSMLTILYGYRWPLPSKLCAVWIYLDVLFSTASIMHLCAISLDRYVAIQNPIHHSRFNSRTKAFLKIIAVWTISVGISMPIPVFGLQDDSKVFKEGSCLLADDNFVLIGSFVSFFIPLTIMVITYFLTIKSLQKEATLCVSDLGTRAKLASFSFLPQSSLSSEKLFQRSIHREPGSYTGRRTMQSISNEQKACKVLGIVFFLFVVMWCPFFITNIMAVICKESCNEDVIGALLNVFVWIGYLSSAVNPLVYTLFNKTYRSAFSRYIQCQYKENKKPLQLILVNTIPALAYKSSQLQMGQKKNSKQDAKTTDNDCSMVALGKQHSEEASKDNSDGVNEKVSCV

circular dichroism = type: physicochemical; conditions: in water; 3L4F 300 μM, 3L4F-F1 100 and 300 μM; three independent trials
5-HT2CR = conditions: for Cai2+ release, peptide alone (unstimulated): no agonist, fluorescence; for effect on 5-HT-evoked Cai2+ release: ANOVA main effect
[4] = tested on: 5-HT2CR and PTEN protein expression, 5-HT2CR–CHO cells; experiment: Western blot of protein expression in 5-HT2CR–CHO cells; type: cell-based, human 5-HT2CR; CHO cells; conditions: 1 pM, 15 min preincubation
Summary of the method: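 Cells were rinsed in ice-cold Krebs' solution, pelleted, and homogenized in HEPES/EDTA/EGTA/DTT buffer containing protease and phosphatase inhibitors. The membrane pellet from differential centrifugation was resuspended in buffer with 400 mM NaCl and 0.5% NP-40. Protein was quantified by BCA, reduced and heated at 70°C for 20 min, run on 4–12% Bis-Tris SDS-PAGE and transferred to PVDF. Blots were probed with primary antibody overnight and secondary for 45 min, then read by infrared imaging.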

[5] = tested on: 5-HT2CR–PTEN complex in VTA; experiment: co-IP of 5-HT2CR–PTEN complex in rat VTA after systemic administration; type: in vivo; conditions: 10 μmol/kg, i.p., killed 5 min later, relative to vehicle (saline)
[6] = 0.5 and 1 mg/kg, versus saline, p < 0.05
[7] = TAT–3L4F 0.3 μmol/kg, WAY163909 0.1 mg/kg, versus saline
[8] = WAY163909 0.1 mg/kg, combination study
[9] = TAT–3L4F 0.1 μmol/kg, WAY163909 1 mg/kg, alone or combined
[10] = TAT–3L4F 0.1 μmol/kg, WAY163909 1 mg/kg, alone or combined, p < 0.05
[11] = 15 min preincubation, Calcium 4 dye
[12] = 15 min preincubation, 1 nM 5-HT
[13] = TAT–3L4F 0.3 μmol/kg, combination study
[14] = 1 μmol/kg, versus saline, p < 0.05

Cc1cc2c(cc1Cl)N(C(=O)Nc1ccc(Oc3cccnc3C)nc1)CC2.Cl.Cl [SB242084, 6-chloro-5-methyl-1-((2-(2-methylpyrid-3-yloxy)pyrid-5-yl)carbamoyl)indoline dihydrochloride]
impulsive action by premature responses in the 5-CSRT task ([1]; ref Winstanley et al., 2004b, Fletcher et al., 2007): increase impulsive action

c1cc2c3c(c1)[C@H]1CCC[C@H]1N3CCNC2 [WAY163909, (7bR, 10aR)-1,2,3,4,8,9,10,10a-octa-hydro-7bH-cyclopenta-(b)(1,4)diazepino (6,7,1hi)indole]
% Accuracy (male Sprague Dawley rats [2]; 0.05 mg/kg): 100.52 ± 0.4% | % Omissions (male Sprague Dawley rats [2]; 0.05 mg/kg): 6.23 ± 1.1% | Latency to start (male Sprague Dawley rats [2]; 0.05 mg/kg): 0.69 ± 0.2 s | Response latency (male Sprague Dawley rats [2]; 0.05 mg/kg): 2.75 ± 0.4 s | Time to finish (male Sprague Dawley rats [2]; 0.05 mg/kg): 933.62 ± 29.4 s | % Accuracy (male Sprague Dawley rats [2]; 0.1 mg/kg, dose-response study): 100.72 ± 0.5% | % Omissions (male Sprague Dawley rats [2]; 0.1 mg/kg, dose-response study): 5.40 ± 0.9% | Latency to start (male Sprague Dawley rats [2]; 0.1 mg/kg, dose-response study): 1.13 ± 0.2 s | Response latency (male Sprague Dawley rats [2]; 0.1 mg/kg, dose-response study): 2.57 ± 0.2 s | Time to finish (male Sprague Dawley rats [2]; 0.1 mg/kg, dose-response study): 923.55 ± 16.5 s | % Accuracy (male Sprague Dawley rats [2]; 0.2 mg/kg): 100.15 ± 0.7% | % Omissions (male Sprague Dawley rats [2]; 0.2 mg/kg): 6.26 ± 1.6% | Latency to start (male Sprague Dawley rats [2]; 0.2 mg/kg): 0.85 ± 0.2 s | Response latency (male Sprague Dawley rats [2]; 0.2 mg/kg): 2.84 ± 0.4 s | Time to finish (male Sprague Dawley rats [2]; 0.2 mg/kg): 941.12 ± 34.9 s | % Accuracy (male Sprague Dawley rats [2]; 0.5 mg/kg): 100.61 ± 0.4% | % Omissions (male Sprague Dawley rats [2]; 0.5 mg/kg): 5.85 ± 0.9% | Latency to start (male Sprague Dawley rats [2]; 0.5 mg/kg): 0.62 ± 0.1 s | Response latency (male Sprague Dawley rats [2]; 0.5 mg/kg): 2.54 ± 0.2 s | Time to finish (male Sprague Dawley rats [2]; 0.5 mg/kg): 926.23 ± 17.3 s | % Accuracy (male Sprague Dawley rats [2]; 1 mg/kg): 101.48 ± 0.6% | % Omissions (male Sprague Dawley rats [2]; 1 mg/kg): 8.94 ± 0.7% | Latency to start (male Sprague Dawley rats [2]; 1 mg/kg): 1.11 ± 0.2 s | Response latency (male Sprague Dawley rats [2]; 1 mg/kg): 3.06 ± 0.4 s | Time to finish (male Sprague Dawley rats [2]; 1 mg/kg): 981.14 ± 33.7 s | number of reinforcers earned (male Sprague Dawley rats [2]; [6]): increased the number of reinforcers earned versus saline | premature responses (male Sprague Dawley rats [2]; [6]): decreased premature responses versus saline | number of reinforcers earned (combination study) (male Sprague Dawley rats [2]; [7]): Neither 0.3 μmol/kg TAT–3L4F nor 0.1 mg/kg WAY163909 alone altered the number of reinforcers earned versus saline | premature responses (combination study) (male Sprague Dawley rats [2]; [7]): Neither 0.3 μmol/kg TAT–3L4F nor 0.1 mg/kg WAY163909 alone altered premature responses | % Accuracy (male Sprague Dawley rats [2]; [8]): 100.21 ± 0.8% | % Omissions (male Sprague Dawley rats [2]; [8]): 5.45 ± 1.0% | Latency to start (male Sprague Dawley rats [2]; [8]): 1.11 ± 0.3 s | Response latency (male Sprague Dawley rats [2]; [8]): 2.83 ± 0.5 s | Time to finish (male Sprague Dawley rats [2]; [8]): 948.78 ± 37.7 s | additional measures of task performance (male Sprague Dawley rats [2]; accuracy, motivation, motility indices): did not alter additional measures of task performance, including accuracy, motivation, or motility indices | total vertical activity, 70 min (combination study) (male Sprague Dawley rats [3]; [9]): No main effect of treatment was observed for vertical activity | vertical activity, 5-min bins (combination study) (male Sprague Dawley rats [3]; [9]): No main effect of treatment | central ambulation, 5-min bins (combination study) (male Sprague Dawley rats [3]; [10]): significantly reduced central ambulation versus saline at 10 min | peripheral ambulation, 5-min bins (combination study) (male Sprague Dawley rats [3]; [10]): significantly reduced peripheral ambulation versus saline at 5 and 10 min | total central ambulation, 70 min (combination study) (male Sprague Dawley rats [3]; [10]): but not either ligand alone | total horizontal ambulation, 70 min (combination study) (male Sprague Dawley rats [3]; TAT–3L4F 0.1 μmol/kg, WAY163909 1 mg/kg, alone or combined, versus saline): neither ligands tested alone at chosen doses altered total horizontal ambulation | impulsive action by premature responses in the 5-CSRT task ([1]; ref Navarra et al., 2008): potently suppress

Ac-PNQDQNAR-NH2 [3L4F-F1]
Cai2+ release, peptide alone, in 5-HT2AR–CHO cells (5-HT2AR): did not induce Cai2+ release | effect on 5-HT-mediated Cai2+ release in 5-HT2AR–CHO cells (5-HT2AR): did not induce Cai2+ release or alter Cai2+ release evoked by 10 nM 5-HT | CD signal at 222 nm (circular dichroism): shallow inflection point at 222 nm | α-helix content by CD (circular dichroism): 10–30% | Cai2+ release, peptide alone (unstimulated) (5-HT2CR; [11]): did not induce Cai2+ release | concentrations that significantly increased Cai2+ release versus 1 nM 5-HT (5-HT2CR; 15 min preincubation, 1 nM 5-HT, Calcium 4 dye, FlexStation3, p < 0.05): 10 ^−13 to 10 ^−9 M

Ac-PNQDQNARRRKKKERR-NH2 [3L4F]
Cai2+ release, peptide alone, in 5-HT2AR–CHO cells (5-HT2AR): nor did it alter Cai2+ release when tested alone | effect on 5-HT-mediated Cai2+ release in 5-HT2AR–CHO cells (5-HT2AR): did not potentiate 5-HT-mediated (10 nM) Cai2+ release | membrane protein expression levels of 5-HT2CR or PTEN [4]: unchanged | CD signal at 222 nm (circular dichroism): clear inflection point at 222 nm | α-helix content by CD (circular dichroism): < 50% | cellular entry without TAT conjugation (5-HT2CR): TAT conjugation is not necessary for cellular entry | Emax of 5-HT-evoked Cai2+ release in presence of peptide (5-HT2CR; 1 pM peptide, 15 min, 5-HT concentration response, p < 0.05): 120.7 % of maximal response for 5-HT | Cai2+ release, peptide alone (unstimulated) (5-HT2CR; [11]): did not alter unstimulated Cai2+ release

Ac-QNARRRKK-NH2 [3L4F-F2]
Cai2+ release, peptide alone, in 5-HT2AR–CHO cells (5-HT2AR): did not induce Cai2+ release | effect on 5-HT-mediated Cai2+ release in 5-HT2AR–CHO cells (5-HT2AR): did not induce Cai2+ release or alter Cai2+ release evoked by 10 nM 5-HT | Cai2+ release, peptide alone (unstimulated) (5-HT2CR; [11]): did not induce Cai2+ release | effect on 5-HT-evoked Cai2+ release (5-HT2CR; [12]): No main effect

Ac-RRKKKERR-NH2 [3L4F-F3]
Cai2+ release, peptide alone, in 5-HT2AR–CHO cells (5-HT2AR): did not induce Cai2+ release | effect on 5-HT-mediated Cai2+ release in 5-HT2AR–CHO cells (5-HT2AR): did not induce Cai2+ release or alter Cai2+ release evoked by 10 nM 5-HT | Cai2+ release, peptide alone (unstimulated) (5-HT2CR; [11]): did not induce Cai2+ release | effect on 5-HT-evoked Cai2+ release (5-HT2CR; [12]): No main effect

Ac-YGRKKRRQRRRPNPDQKPRRKKKEKR-NH2 [rat TAT–3L4F]
number of reinforcers earned (combination study) (male Sprague Dawley rats [2]; [7]): Neither 0.3 μmol/kg TAT–3L4F nor 0.1 mg/kg WAY163909 alone altered the number of reinforcers earned versus saline | premature responses (combination study) (male Sprague Dawley rats [2]; [7]): Neither 0.3 μmol/kg TAT–3L4F nor 0.1 mg/kg WAY163909 alone altered premature responses | % Accuracy (male Sprague Dawley rats [2]; [13]): 98.69 ± 0.6% | % Omissions (male Sprague Dawley rats [2]; [13]): 4.77 ± 1.0% | Latency to start (male Sprague Dawley rats [2]; [13]): 1.00 ± 0.6 s | Response latency (male Sprague Dawley rats [2]; [13]): 2.19 ± 0.2 s | Time to finish (male Sprague Dawley rats [2]; [13]): 875.10 ± 15.3 s | effect across multiple activity measures (male Sprague Dawley rats [3]; 0.1 μmol/kg, alone): ineffective across multiple activity measures | horizontal ambulation, 5-min bins (male Sprague Dawley rats [3]; 1 μmol/kg, 15 min before test, versus saline, p < 0.05): significantly reduced horizontal ambulation versus saline at 5, 10, and 15 min | total horizontal ambulation, 70 min (male Sprague Dawley rats [3]; [14]): significantly reduced total horizontal ambulation versus saline | total peripheral ambulation, 70 min (male Sprague Dawley rats [3]; [14]): significantly reduced peripheral ambulation versus saline | central ambulation, 5-min bins (male Sprague Dawley rats [3]; 0.1 or 1 μmol/kg): No main effect of treatment | vertical activity, 5-min bins (male Sprague Dawley rats [3]; 0.1 or 1 μmol/kg): No main effect of treatment | total vertical activity, 70 min (combination study) (male Sprague Dawley rats [3]; [9]): No main effect of treatment was observed for vertical activity | vertical activity, 5-min bins (combination study) (male Sprague Dawley rats [3]; [9]): No main effect of treatment | total central ambulation, 70 min (combination study) (male Sprague Dawley rats [3]; [10]): but not either ligand alone | intensity of PTEN immunoreactive band after IP for 5-HT2CR, VTA [5]: attenuated relative to vehicle (saline) treatment
